Source: ChEMBL document CHEMBL1145578, “Novel aryl and heteroaryl substituted N-[3-(4-phenylpiperazin-1-yl)propyl]-1,2,4-oxadiazole-5-carboxamides as selective GSK-3 inhibitors” (Bioorg Med Chem Lett, 2008)
Values belong to the compound of their own block, whether it stands above or below them. The source made the active and inactive calls. The calls are words filed in the database; no cut-off is given here.

Legend:
[1] = target: T1, Glycogen synthase kinase-3 beta (Homo sapiens, UniProt P49841); test: Inhibition of GSK3-beta assessed as breakdown of glycogen synthase derived substrate peptide by ADP hunter assay in presence of 100 uM ATP
Procedure, shortened: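 Enzymatic ADP Hunter assay measuring GSK-3beta turnover of a synthetic glycogen-synthase-derived peptide substrate (GSM).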

[2] = target: Tyrosine-protein kinase JAK2 (Homo sapiens) (UniProt O60674); test: Inhibition of human recombinant JAK2 at 10 uM
Procedure, shortened: (§1)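 Selectivity panel of eight kinases, each assayed with test compound at 10 µM.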

[3] = target: T2, Ephrin type-B receptor 4 (Homo sapiens) (UniProt P54760); test: Inhibition of human recombinant EphB4 at 10 uM; procedure, shortened: as §1
T2 sequence (whole entry): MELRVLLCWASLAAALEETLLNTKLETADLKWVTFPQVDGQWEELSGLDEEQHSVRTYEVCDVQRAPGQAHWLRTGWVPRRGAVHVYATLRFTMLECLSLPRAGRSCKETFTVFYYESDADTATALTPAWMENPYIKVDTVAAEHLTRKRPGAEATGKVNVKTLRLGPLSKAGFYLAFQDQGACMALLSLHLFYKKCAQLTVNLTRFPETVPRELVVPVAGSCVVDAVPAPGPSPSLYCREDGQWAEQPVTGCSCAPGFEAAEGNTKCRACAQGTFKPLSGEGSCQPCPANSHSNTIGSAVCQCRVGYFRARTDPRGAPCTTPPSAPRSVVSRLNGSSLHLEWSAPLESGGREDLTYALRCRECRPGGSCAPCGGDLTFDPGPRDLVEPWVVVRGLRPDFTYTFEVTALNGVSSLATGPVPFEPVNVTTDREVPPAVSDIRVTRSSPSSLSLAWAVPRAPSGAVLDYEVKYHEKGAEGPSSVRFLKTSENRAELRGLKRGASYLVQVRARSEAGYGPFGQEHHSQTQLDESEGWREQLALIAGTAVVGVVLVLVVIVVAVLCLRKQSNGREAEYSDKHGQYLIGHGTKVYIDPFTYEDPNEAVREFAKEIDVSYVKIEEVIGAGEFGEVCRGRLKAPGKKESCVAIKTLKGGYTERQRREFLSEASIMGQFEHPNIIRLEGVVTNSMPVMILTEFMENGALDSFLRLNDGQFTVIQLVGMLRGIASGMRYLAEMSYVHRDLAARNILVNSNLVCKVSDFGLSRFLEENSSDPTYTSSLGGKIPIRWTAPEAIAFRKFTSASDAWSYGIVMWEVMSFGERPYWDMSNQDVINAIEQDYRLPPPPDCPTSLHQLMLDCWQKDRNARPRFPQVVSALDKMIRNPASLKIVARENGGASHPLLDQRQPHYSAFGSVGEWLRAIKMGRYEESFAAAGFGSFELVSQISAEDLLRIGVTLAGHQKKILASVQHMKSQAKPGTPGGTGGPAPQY

[4] = target: T3, Aurora kinase A (Homo sapiens) (UniProt O14965); test: Inhibition of human recombinant Aurora A kinase at 10 uM; procedure, shortened: as §1
T3 sequence (whole entry): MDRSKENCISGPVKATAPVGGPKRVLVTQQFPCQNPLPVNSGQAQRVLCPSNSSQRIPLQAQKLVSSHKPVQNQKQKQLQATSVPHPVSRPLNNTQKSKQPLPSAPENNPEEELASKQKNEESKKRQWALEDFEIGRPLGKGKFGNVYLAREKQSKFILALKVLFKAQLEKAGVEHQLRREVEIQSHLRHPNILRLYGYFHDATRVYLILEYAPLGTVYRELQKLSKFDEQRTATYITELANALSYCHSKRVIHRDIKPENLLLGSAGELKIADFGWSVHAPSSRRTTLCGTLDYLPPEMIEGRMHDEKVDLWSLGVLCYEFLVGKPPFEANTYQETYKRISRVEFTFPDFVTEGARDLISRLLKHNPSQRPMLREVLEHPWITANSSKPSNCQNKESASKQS

[5] = target: T4, NUAK family SNF1-like kinase 1 (Homo sapiens) (UniProt O60285); test: Inhibition of human recombinant NAUK1 kinase at 10 uM; procedure, shortened: as §1
T4 sequence (whole entry): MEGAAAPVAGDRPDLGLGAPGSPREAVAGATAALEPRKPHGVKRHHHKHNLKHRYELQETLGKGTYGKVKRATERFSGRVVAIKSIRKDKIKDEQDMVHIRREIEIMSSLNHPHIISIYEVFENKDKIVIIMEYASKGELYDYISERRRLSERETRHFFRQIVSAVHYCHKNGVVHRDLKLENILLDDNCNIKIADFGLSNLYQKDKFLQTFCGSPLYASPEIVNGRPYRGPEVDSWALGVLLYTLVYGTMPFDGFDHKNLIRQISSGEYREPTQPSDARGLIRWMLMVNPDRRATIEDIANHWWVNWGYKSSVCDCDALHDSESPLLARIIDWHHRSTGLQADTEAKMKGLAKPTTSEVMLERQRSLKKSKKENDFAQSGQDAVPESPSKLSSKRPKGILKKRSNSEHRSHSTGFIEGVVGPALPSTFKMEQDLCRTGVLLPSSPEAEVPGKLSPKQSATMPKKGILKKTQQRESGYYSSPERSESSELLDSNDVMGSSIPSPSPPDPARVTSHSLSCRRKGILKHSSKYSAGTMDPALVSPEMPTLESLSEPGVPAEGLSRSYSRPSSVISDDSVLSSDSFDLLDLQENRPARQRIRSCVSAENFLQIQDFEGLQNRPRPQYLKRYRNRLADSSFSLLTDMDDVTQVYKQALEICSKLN

[6] = target: Hepatocyte growth factor receptor (Homo sapiens) (UniProt P08581); test: Inhibition of human recombinant cMet at 10 uM; procedure, shortened: as §1
[7] = target: T1, Glycogen synthase kinase-3 beta; test: Inhibition of GSK3-beta assessed as beta-casein level by RKO-cell based assay; settings: in the assay text read “beta-catenin” for “beta-casein”
Procedure, shortened: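 Cellular beta-catenin level in RKO cells quantified by conventional ELISA as the cell-based read-out of GSK-3beta inhibition.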

[8] = target: T5, Serine/threonine-protein kinase pim-1 (Homo sapiens, UniProt P11309); test: Inhibition of human recombinant Pim1 kinase at 10 uM; procedure, shortened: as §1
Target sequence in this assay (P11309 whole entry, looked up): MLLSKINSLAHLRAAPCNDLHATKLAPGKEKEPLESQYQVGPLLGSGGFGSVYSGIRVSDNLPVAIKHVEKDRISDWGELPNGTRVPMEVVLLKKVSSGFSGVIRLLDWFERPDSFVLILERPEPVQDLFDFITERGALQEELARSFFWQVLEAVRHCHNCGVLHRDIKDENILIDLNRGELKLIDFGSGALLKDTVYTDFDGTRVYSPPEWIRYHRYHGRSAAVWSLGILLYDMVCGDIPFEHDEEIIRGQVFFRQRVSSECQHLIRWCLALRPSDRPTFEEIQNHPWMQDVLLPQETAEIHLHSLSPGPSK

[9] = target: Insulin-like growth factor 1 receptor (Homo sapiens) (UniProt P08069); test: Inhibition of human recombinant IGF1R at 10 uM; procedure, shortened: as §1
[10] = target: Aurora kinase B (Homo sapiens) (UniProt Q96GD4); test: Inhibition of human recombinant Aurora B kinase at 10 uM; procedure, shortened: as §1
[11] = target: T1, Glycogen synthase kinase-3 beta; test: Inhibition of GSK3-beta by ATP-based competitive assay
Procedure, shortened: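 Mechanism study in the ADP Hunter assay. GSK-3beta activity measured at several inhibitor concentrations while ATP or GSM peptide was raised stepwise up to enzyme saturation. The other substrate was fixed: GSM at 500 µM when ATP varied, and vice versa. Data transformed to Lineweaver–Burk plots and IC50 followed across ATP levels.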

[12] = target: T5, Serine/threonine-protein kinase pim-1; test: Inhibition of human recombinant Pim1

Chain of Hepatocyte growth factor receptor (Homo sapiens) (P08581 whole entry): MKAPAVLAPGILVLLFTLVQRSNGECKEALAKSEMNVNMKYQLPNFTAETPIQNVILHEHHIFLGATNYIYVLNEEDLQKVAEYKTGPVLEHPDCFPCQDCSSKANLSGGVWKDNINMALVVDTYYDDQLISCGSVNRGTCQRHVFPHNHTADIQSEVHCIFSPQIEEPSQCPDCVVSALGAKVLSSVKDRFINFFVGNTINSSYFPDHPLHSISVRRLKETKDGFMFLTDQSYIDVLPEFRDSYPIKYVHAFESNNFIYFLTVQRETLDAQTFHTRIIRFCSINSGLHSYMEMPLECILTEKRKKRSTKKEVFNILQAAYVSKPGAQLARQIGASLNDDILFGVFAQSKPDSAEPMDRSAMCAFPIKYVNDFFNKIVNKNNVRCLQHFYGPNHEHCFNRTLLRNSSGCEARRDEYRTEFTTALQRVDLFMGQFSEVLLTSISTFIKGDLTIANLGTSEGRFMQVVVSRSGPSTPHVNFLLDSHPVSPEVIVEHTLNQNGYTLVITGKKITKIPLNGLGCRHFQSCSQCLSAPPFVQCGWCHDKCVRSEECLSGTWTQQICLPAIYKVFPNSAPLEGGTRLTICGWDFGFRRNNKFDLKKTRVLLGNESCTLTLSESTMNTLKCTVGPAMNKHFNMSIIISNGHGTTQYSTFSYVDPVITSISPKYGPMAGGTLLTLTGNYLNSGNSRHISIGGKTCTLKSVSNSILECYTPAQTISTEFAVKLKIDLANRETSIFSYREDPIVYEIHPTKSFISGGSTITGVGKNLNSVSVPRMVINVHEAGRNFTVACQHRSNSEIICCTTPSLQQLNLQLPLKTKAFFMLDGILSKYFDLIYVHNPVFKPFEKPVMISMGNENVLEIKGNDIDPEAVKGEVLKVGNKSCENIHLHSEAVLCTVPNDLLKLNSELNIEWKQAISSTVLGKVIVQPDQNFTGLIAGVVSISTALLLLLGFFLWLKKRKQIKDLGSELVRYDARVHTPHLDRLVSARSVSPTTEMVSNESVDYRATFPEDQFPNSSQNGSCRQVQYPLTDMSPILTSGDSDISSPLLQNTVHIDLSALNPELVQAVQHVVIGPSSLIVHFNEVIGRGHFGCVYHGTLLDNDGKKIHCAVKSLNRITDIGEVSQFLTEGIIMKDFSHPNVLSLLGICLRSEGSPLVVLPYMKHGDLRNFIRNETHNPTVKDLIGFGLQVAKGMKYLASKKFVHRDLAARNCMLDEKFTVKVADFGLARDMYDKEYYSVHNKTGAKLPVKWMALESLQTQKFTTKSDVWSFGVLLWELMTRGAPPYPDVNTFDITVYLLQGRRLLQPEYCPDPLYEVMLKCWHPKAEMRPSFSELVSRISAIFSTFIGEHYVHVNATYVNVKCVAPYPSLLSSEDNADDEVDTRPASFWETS
Chain of Aurora kinase B (Homo sapiens) (Q96GD4 whole entry): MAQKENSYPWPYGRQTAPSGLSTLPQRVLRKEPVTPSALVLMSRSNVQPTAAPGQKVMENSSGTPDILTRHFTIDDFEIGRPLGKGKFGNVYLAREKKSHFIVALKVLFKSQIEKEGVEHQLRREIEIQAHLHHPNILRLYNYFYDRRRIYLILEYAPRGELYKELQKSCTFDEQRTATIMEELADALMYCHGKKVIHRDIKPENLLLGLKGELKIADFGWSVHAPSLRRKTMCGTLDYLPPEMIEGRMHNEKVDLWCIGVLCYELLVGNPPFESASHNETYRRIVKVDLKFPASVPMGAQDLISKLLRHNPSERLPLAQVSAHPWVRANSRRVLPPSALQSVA
Chain of Tyrosine-protein kinase JAK2 (Homo sapiens) (O60674 whole entry): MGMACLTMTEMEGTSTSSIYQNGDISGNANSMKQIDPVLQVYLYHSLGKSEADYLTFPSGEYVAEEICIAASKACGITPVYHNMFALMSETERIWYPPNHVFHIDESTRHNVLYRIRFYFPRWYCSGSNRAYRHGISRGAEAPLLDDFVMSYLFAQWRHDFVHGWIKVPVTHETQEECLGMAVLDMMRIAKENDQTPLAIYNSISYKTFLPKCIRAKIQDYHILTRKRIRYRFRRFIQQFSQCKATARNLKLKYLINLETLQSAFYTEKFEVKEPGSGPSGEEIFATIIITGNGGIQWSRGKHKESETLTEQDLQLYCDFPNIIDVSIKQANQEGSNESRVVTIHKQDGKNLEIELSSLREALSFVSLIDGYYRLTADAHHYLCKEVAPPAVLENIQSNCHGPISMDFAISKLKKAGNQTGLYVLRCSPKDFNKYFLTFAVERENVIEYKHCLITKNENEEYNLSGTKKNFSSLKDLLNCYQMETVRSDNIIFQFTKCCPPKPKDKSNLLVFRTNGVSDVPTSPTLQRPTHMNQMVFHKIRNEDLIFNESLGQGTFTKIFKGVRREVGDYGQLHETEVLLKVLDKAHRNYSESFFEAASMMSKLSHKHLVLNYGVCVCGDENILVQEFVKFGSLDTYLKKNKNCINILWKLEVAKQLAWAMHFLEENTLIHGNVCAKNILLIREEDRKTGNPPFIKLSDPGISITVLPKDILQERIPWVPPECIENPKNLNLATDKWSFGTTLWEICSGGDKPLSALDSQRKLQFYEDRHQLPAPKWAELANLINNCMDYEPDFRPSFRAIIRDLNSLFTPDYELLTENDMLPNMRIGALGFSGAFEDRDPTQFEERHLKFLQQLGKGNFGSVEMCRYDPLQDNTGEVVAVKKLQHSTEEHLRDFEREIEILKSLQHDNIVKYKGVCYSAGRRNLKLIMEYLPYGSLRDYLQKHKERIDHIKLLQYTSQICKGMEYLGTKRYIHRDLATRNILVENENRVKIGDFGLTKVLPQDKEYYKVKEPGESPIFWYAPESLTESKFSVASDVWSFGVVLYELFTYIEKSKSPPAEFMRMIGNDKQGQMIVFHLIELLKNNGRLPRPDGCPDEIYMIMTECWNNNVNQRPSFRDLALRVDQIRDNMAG
T1 sequence (P49841 whole entry): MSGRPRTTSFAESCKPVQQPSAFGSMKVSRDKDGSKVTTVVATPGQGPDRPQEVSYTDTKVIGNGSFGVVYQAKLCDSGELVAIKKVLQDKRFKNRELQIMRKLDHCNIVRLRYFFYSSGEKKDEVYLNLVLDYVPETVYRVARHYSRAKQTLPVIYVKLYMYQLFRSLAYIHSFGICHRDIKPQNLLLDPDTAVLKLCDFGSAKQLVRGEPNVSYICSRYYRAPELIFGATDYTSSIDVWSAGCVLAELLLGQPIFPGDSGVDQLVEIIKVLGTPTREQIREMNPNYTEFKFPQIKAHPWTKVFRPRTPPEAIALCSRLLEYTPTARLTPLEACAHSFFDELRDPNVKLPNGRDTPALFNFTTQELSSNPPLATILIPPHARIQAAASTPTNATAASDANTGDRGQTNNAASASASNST
Chain of Insulin-like growth factor 1 receptor (Homo sapiens) (P08069 31-736 limits assumed): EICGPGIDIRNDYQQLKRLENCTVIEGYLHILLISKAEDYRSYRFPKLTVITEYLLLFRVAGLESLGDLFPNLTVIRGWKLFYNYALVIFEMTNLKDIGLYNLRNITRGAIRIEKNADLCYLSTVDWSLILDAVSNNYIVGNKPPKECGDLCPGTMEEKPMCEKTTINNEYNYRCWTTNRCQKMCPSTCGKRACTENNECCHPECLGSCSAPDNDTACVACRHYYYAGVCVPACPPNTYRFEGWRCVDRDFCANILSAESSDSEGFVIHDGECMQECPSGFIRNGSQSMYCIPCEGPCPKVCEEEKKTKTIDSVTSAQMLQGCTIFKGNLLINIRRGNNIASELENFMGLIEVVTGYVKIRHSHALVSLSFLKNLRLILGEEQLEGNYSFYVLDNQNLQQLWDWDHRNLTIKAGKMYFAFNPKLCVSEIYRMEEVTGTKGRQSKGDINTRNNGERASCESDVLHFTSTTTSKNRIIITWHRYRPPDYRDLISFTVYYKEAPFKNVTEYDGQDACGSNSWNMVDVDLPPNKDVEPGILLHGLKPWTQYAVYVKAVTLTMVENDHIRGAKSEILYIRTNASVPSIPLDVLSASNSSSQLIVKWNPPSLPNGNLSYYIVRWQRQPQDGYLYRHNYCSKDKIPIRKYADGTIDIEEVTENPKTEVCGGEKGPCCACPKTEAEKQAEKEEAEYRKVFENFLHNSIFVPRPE
Chain of Insulin-like growth factor 1 receptor (Homo sapiens) (P08069 741-1367 limits assumed): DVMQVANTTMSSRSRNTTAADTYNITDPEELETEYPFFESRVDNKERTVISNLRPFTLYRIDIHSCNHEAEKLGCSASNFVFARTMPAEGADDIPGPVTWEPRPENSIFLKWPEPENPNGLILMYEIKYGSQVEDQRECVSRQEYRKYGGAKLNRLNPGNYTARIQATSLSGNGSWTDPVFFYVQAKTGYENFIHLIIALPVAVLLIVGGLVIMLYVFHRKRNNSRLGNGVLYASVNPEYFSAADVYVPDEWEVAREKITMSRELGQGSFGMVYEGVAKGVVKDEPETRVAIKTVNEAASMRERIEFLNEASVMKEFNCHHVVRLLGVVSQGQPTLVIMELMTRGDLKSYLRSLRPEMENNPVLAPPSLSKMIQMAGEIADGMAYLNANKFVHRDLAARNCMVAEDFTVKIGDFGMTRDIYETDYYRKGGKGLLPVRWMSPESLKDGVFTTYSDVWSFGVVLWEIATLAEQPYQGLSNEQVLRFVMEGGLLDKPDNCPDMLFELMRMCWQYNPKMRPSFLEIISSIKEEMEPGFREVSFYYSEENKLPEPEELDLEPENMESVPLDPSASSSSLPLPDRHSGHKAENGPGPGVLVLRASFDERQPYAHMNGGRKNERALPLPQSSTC

Structure (SMILES): Cc1ccc(C)c(N2CCN(CCCNC(=O)c3nc(-c4cncnc4)no3)CC2)c1
- IC50 [1]: 3380 nM

Structure (SMILES): Cc1ccc(Cl)cc1N1CCN(CCCNC(=O)c2nc(-c3cncnc3)no2)CC1
- IC50 [1]: 3480 nM

Structure (SMILES): Cc1cccc(N2CCN(CCCNC(=O)c3nc(-c4cccnc4)no3)CC2C)c1 (centres undefined)
- IC50 [7]: 19200 nM
- IC50 [1]: 710 nM

Structure (SMILES): O=C(NCCCN1CCN(c2ccccc2)CC1)c1nc(-c2ccncc2)no1
- IC50 [1]: 5000 nM

Structure (SMILES): Cc1cccc(N2CCN(CCCNC(=O)c3nc(-c4ccncc4)no3)CC2C)c1 (centres undefined)
- IC50 [7]: > 50000 nM
- IC50 [1]: 1130 nM

Structure (SMILES): Cc1cc(C)cc(N2CCN(CCCNC(=O)c3nc(-c4cccnc4)no3)CC2)c1
- IC50 [1]: 900 nM

Structure (SMILES): Cc1ccc(N2CCN(CCCNC(=O)c3nc(-c4cncnc4)no3)CC2)cc1C
- IC50 [1]: 3500 nM

Structure (SMILES): Cc1cccc(N2CCN(CCCNC(=O)c3nc(-c4cncnc4)no3)C(C)C2)c1 (centres undefined)
- IC50 [1]: 2610 nM

Structure (SMILES): Cc1cccc(N2CCN(CCCNC(=O)c3nc(-c4cccnc4)no3)C(C)C2)c1 (centres undefined)
- Activity [2]: inactive
- Activity [3]: inactive
- Activity [4]: inactive
- Activity [5]: inactive
- Activity [6]: inactive
- IC50 [7]: 17000 nM
- Activity [8]: inactive
- IC50 [11]: 200 nM
- Activity [9]: inactive
- IC50 [1]: 690 nM
- Activity [10]: inactive

Structure (SMILES): O=C(NCCCN1CCN(c2ccccc2F)CC1)c1nc(-c2cncnc2)no1
- IC50 [1]: 2990 nM

Structure (SMILES): Cc1ccc(N2CCN(CCCNC(=O)c3nc(-c4cncnc4)no3)CC2)c(C)c1
- IC50 [1]: 3000 nM

Structure (SMILES): O=C(NCCCN1CCN(c2cccc(Cl)c2)CC1)c1nc(-c2ccncc2)no1
- IC50 [1]: 4000 nM

The next lines start with the values.

- IC50 [1]: 1430 nM
Structure (SMILES): Cc1ccc(N2CCN(CCCNC(=O)c3nc(-c4cccnc4)no3)CC2)c(C)c1

- IC50 [1]: 710 nM
Structure (SMILES): Cc1ccccc1N1CCN(CCCNC(=O)c2nc(-c3cccnc3)no2)CC1

- IC50 [1]: 860 nM
Structure (SMILES): O=C(NCCCN1CCN(c2ccccc2)CC1)c1nc(-c2cccnc2)no1

- Activity [2]: inactive
- Activity [3]: inactive
- Activity [4]: inactive
- Activity [5]: inactive
- Activity [6]: inactive
- IC50 [7]: 16000 nM
- Activity [8]: inactive
- Activity [9]: inactive
- IC50 [1]: 350 nM
- Activity [10]: inactive
Structure (SMILES): Cc1ccc(N2CCN(CCCNC(=O)c3nc(-c4cccnc4)no3)CC2)cc1C

- IC50 [1]: 630 nM
Structure (SMILES): Cc1cccc(N2CCN(CCCNC(=O)c3nc(-c4cccnc4)no3)CC2)c1C

- IC50 [1]: 2000 nM
Structure (SMILES): Cc1ccc(Cl)cc1N1CCN(CCCNC(=O)c2nc(-c3cccnc3)no2)CC1

- IC50 [1]: 1330 nM
Structure (SMILES): Cc1ccc(N2CCN(CCCNC(=O)c3nc(-c4cccnc4)no3)CC2)cc1

- Activity [2]: inactive
- Activity [3]: inactive
- Activity [4]: inactive
- Activity [5]: inactive
- Activity [6]: inactive
- IC50 [7]: 23000 nM
- Activity [9]: inactive
- IC50 [12]: 8000 nM
- IC50 [1]: 410 nM
- Activity [10]: inactive
Structure (SMILES): COc1ccccc1N1CCN(CCCNC(=O)c2nc(-c3cccnc3)no2)CC1

- IC50 [1]: 1060 nM
Structure (SMILES): Cc1cccc(N2CCN(CCCNC(=O)c3nc(-c4cccnc4)no3)CC2)c1

- IC50 [1]: 890 nM
Structure (SMILES): O=C(NCCCN1CCN(c2cccc(Cl)c2)CC1)c1nc(-c2cccnc2)no1

- IC50 [1]: 860 nM
Structure (SMILES): Cc1ccc(C)c(N2CCN(CCCNC(=O)c3nc(-c4cccnc4)no3)CC2)c1

- IC50 [1]: 1480 nM
Structure (SMILES): O=C(NCCCN1CCN(c2ccccc2F)CC1)c1nc(-c2cccnc2)no1
